Five compounds from ChEMBL document CHEMBL1139207, “Pyrroloacridine alkaloids from Plakortis quasiamphiaster: structures and bioactivity” (J Nat Prod, 2007) can be followed below.

The source made the active and inactive calls. The calls are words filed in the database; no cut-off is given here.

Data set [1] in a line: Induction of Top2-mediated catenation of DNA. It is filed as functional.
Data set [2] concerns Saccharomyces cerevisiae. Put plainly: Inhibition of Saccharomyces cerevisiae top1delta by yeast halo assay. It is filed as functional, organism-based. In outline: (§1)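 Diploid S. cerevisiae BY4743 (top1∆ or wild type) from overnight culture seeded into YPD-H agar (YPD buffered with 25 mM HEPES, pH 7) and cooled 30 min. DMSO stocks were pin-transferred at 200 nL into the agar. Plates read by absorbance at 544 nm, growth-inhibition halo diameter measured, and top1∆ growth compared with wild type.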

A short description of data set [3]: Cytotoxicity against human H116 cells by disk diffusion assay. The class given is cell-based.
Data set [4] in a line: Cytotoxicity against human H116 cells by clonogenic assay after 2 hrs. The class given is cell-based. The conditions noted are these: h116, 2 h. Summed up: (§2)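 Clonogenic survival of human colon H-116 cells over a range of concentrations, exposed for 2, 24 or 168 h (168 h being continuous over the 7-day incubation). Value reported as the concentration giving 10% surviving fraction (S10), read from the concentration-response curve.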

Data set [5] relates to Saccharomyces cerevisiae. Put plainly: Inhibition of wild type Saccharomyces cerevisiae by yeast halo assay. The class given is functional, organism-based. In outline: as §1
The nature of data set [6]: Cytotoxicity against human H116 cells by clonogenic assay after 24 hrs. It is filed as cell-based. The conditions noted are these: h116, 24 h. In outline: as §2
Data set [7] can be described thus: Cytotoxicity against human H116 cells by clonogenic assay after 168 hrs. The conditions noted are these: h116, 168 h. The class given is cell-based. Summed up:
as §2

The test system of data set [8] is Saccharomyces cerevisiae. Put plainly: Inhibition of Saccharomyces cerevisiae top1delta in liquid culture. The class given is functional. In outline:
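Diploid S. cerevisiae BY4743 top1∆ and wild type grown in 100 µL liquid cultures with six 2-fold dilutions of compound alongside DMSO controls. Absorbance at 544 nm read every 30 min. Doubling time computed at each concentration and compared with the DMSO doubling time; LC50 derived.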

Regarding `Cn1ccc2c(c1=O)C(=O)c1nccc3c1c-2nc1ccccc13`, the result in data set [1] was Active.

On to `CNc1c2c(c3nc4ccccc4c4c3c1N=C4)NCCC2=O` [PLAKINIDINE A], for which the outcome in data set [2] and in data set [5] was inactive. In addition, the Activity entry in data set [3] was “Active”; in data set [4], 20 µg/mL; in data set [6], 1.5 µg/mL; in data set [7], 150 ng/mL.

Take `CCC/C=C/CCCCCCCCCCCC[C@]1(C)OC(=O)[C@@H](CO)[C@@H]1O` [AMPHIASTERIN B2]: the result in data set [2] and in data set [5] was inactive. Besides, the Activity entry in data set [3] was “Not Active”.

With `O=C1CCNC2=C1C(=O)c1[nH]cc3c1c2nc1ccccc13` [PLAKINIDINE E], the Activity result in data set [2] is “Toxic”; in data set [3] it was “Not Active”; in data set [5], “Non-toxic”. Besides, the LC50 in data set [8] is 33 µM.

In the case of `CCC/C=C/CCCCCCCCCC[C@]1(C)OC(=O)[C@@H](CO)[C@@H]1O` [AMPHIASTERIN B1], the outcome in data set [2] and in data set [5] was inactive. The Activity entry in data set [3] is “Not Active”.
